The values that follow come from ChEMBL document CHEMBL1142124, “Antimicrobial prenylated anthracene derivatives from the leaves of Harungana madagascariensis” (2007).

Calls of active or inactive are those of the source. The rule behind the calls is not given here.

Test [1] has as its system Priestia megaterium. Briefly: Antibacterial activity against Bacillus megaterium at 1 ug/uL by agar diffusion assay. Format: functional. A digest of the protocol:
(§1)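 Filter-disk agar diffusion. 50 µL of test solution is applied to a sterile 9 mm disk, and the disk is air-dried. Disks sit on an agar medium suited to each organism, and the plate is sprayed with a suspension of that organism. Incubation is at 28 °C overnight. The radius of the inhibition zone is read in mm.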
A general note: A growth-free zone around the sample is the usual read-out of agar diffusion tests.

In test [2] the test system is Priestia megaterium. The test is described as follows: Antibacterial activity against Bacillus megaterium at 5 ug/uL by agar diffusion assay. The format is functional. In short, it runs like this:
as §1

The subject of test [3] is [Chlorella] fusca. Briefly: Antimicrobial activity against Chlorella fusca at 1 ug/uL by agar diffusion assay. The conditions noted are these: Scenedesmus fuscus. Format: functional, organism-based. A digest of the protocol: as §1
Test [4] relates to [Chlorella] fusca. The test is described as follows: Antimicrobial activity against Chlorella fusca at 5 ug/uL by agar diffusion assay. The format is functional, Scenedesmus fuscus. The conditions noted are these: for Activity: Scenedesmus fuscus. In short, it runs like this: as §1
In test [5] the test system is Microbotryum violaceum. The test is described as follows: Antimicrobial activity against Micobotryum violaceum at 1 ug/uL by agar diffusion assay. Format: functional, organism-based. A digest of the protocol: as §1
Test [6] deals with Microbotryum violaceum. The test is described as follows: Antimicrobial activity against Micobotryum violaceum at 5 ug/uL by agar diffusion assay. The format is functional. A digest of the protocol: as §1

As for `O=c1c2cc(O)ccc2oc2cccc(O)c12`, the “inhibition zone (IZ)” value in the test with Priestia megaterium [1] is reported as 9 mm; in the test on Priestia megaterium [2], 12 mm; in test [Chlorella] fusca [4], 10 mm; in the test on Microbotryum violaceum [6], 12 mm. Further, the result (in test [Chlorella] fusca [3]; in the test on Microbotryum violaceum [5]) was inactive.

On to `CC(C)=CCc1c(C)c2c3c(c1O)C(=O)c1c(O)cc4c(c1[C@]31O[C@H](C2)C(C)(C)O1)C=CC(C)(C)O4`, for which the outcome (with Priestia megaterium [1]; in the test on Priestia megaterium [2]; in test [Chlorella] fusca [3]; in test [Chlorella] fusca [4]; in the test with Microbotryum violaceum [5]; in the test with Microbotryum violaceum [6]) was inactive.

For the compound `CC(C)=CCc1c(C)c(CC=C(C)C)c2c(c1O)C(=O)c1c(O)cc(O)c(CC=C(C)C)c1C2`, the outcome (in the test on Priestia megaterium [1]; with Priestia megaterium [2]; in test [Chlorella] fusca [3]; in test [Chlorella] fusca [4]; in the test with Microbotryum violaceum [5]; in the test on Microbotryum violaceum [6]) was inactive.

Consider `CC(C)=CCc1c(C)cc(O)c2c(O)c3c(cc12)[C@]1(CC=C(C)C)C[C@H](O)C(C)(C)[C@@H](C3=O)C1=O` [HARUNMADAGASCARIN D], for which the result (in the test with Priestia megaterium [1]; in test [Chlorella] fusca [3]; in test [Chlorella] fusca [4]; in the test with Microbotryum violaceum [5]; in the test on Microbotryum violaceum [6]) was inactive. Also, in the test on Priestia megaterium [2], the “inhibition zone (IZ)” value turned out to be 10 mm.

On to `COC1c2c(CC=C(C)C)c(C)cc(O)c2C(=O)c2c(O)cc3c(c21)CC(C(C)(C)O)O3` (stereo not given) [KENGANTHRANOL C], for which the “inhibition zone (IZ)” value was 6 mm in the test with Priestia megaterium [1] and 10 mm with Priestia megaterium [2]. The result (in test [Chlorella] fusca [3]; in test [Chlorella] fusca [4]; in the test on Microbotryum violaceum [5]; with Microbotryum violaceum [6]) was inactive.
